Results as given in ChEMBL document CHEMBL1122443, “Synthesis and antitumor evaluation of selected 5,6-disubstituted 1(2)H-indazole-4,7-diones” (1983).
Activity calls are given as the source filed them. The rule behind the calls is not given here.

How the values were obtained:
Mus musculus [1] = assay: Antitumor activity in CF1 mice bearing Ehrlich ascites carcinoma measured as percentage inhibition at 50 mg/kg; type: functional
In short: (§1)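 Ehrlich ascites model in male CF1 mice (22–25 g): 2 × 10⁶ cells ip on day 0, ip dosing days 1–8, kill on day 9. Percent inhibition = 100 − [(treated volume × treated ascrit)/(control volume × control ascrit)]. Greater than 80% was taken as significant. Vehicle was 0.05% Tween 80, alone or with 5% absolute EtOH. 6-Mercaptopurine was the positive control.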

Mus musculus [2] = assay: Antitumor activity in 18 CF1 mice bearing Ehrlich ascites carcinoma measured as survivors on day 9 at 50 mg/kg; 16/18; type: functional
Mus musculus [3] = assay: Antitumor activity in CF1 mice bearing Ehrlich ascites carcinoma measured as ascites volume at 50 mg/kg; type: functional
In short: (§2)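 Male CF1 mice (22–25 g) received 2 × 10⁶ Ehrlich carcinoma cells ip on day 0. Dosing was ip daily on days 1–8, with sacrifice on day 9. Ascites fluid volume per mouse and ascrit (packed cell volume) were measured for each group. Vehicle was 0.05% Tween 80, or 5% absolute EtOH in 0.05% Tween 80, used for both compound and control. 6-Mercaptopurine was the positive control.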

Mus musculus [4] = assay: Antitumor activity in CF1 mice bearing Ehrlich ascites carcinoma measured as percent ascrit packed cell volume at 50 mg/kg; type: functional; in short: as §2
Mus musculus [5] = assay: Average days survived for treated / average days survived for control at 25 (mg/kg); 17.6/9.5; type: functional
Mus musculus [6] = assay: Anti tumor activity in mice bearing lymphocytic leukemia P-388 at 25 mg/kg; type: functional
In short: (§3)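 Male BDF1 mice (20–23 g) were inoculated ip with 1 × 10⁶ P-388 leukemia cells on day 0. Compound was given ip once daily on days 1–14 in 0.05% Tween 80 vehicle, with a vehicle control group and 5-fluorouracil as positive control. Activity was scored as % T/C, average days survived treated/control, with >125% taken as significant.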

Mus musculus [7] = assay: Antitumor activity in CF1 mice bearing Ehrlich ascites carcinoma measured as percentage inhibition at 5 mg/kg; type: functional; in short: as §1
Mus musculus [8] = assay: Antitumor activity in CF1 mice bearing Ehrlich ascites carcinoma measured as percentage inhibition at 8 mg/kg; type: functional; in short: as §1
Mus musculus [9] = assay: Antitumor activity in CF1 mice bearing Ehrlich ascites carcinoma measured as survivors on day 9 at 3 mg/kg; 5/6; type: functional
Mus musculus [10] = assay: Antitumor activity in CF1 mice bearing Ehrlich ascites carcinoma measured as ascites volume at 3 mg/kg; type: functional; in short: as §2
Mus musculus [11] = assay: Antitumor activity in CF1 mice bearing Ehrlich ascites carcinoma measured as ascites volume at 5 mg/kg; type: functional; in short: as §2
Mus musculus [12] = assay: Antitumor activity in CF1 mice bearing Ehrlich ascites carcinoma measured as ascites volume at 8 mg/kg; type: functional; in short: as §2
Mus musculus [13] = assay: Antitumor activity in CF1 mice bearing Ehrlich ascites carcinoma measured as survivors on day 9 at 5 mg/kg; 4/6; type: functional
Mus musculus [14] = assay: Antitumor activity in CF1 mice bearing Ehrlich ascites carcinoma measured as survivors on day 9 at 8 mg/kg; 4/6; type: functional
Mus musculus [15] = assay: Antitumor activity in CF1 mice bearing Ehrlich ascites carcinoma measured as percentage inhibition at 3 mg/kg; IA= inactive; type: functional, organism-based; set-up: dose 3 mg/kg
In short: (§4)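 In the Ehrlich ascites model, male CF1 mice (22–25 g) received 2 × 10⁶ cells ip on day 0 and compound ip on days 1–8, with a vehicle of 0.05% Tween 80 ± 5% EtOH. Ascites volume and ascrit were taken on day 9. % inhibition = 100 − [(vol × ascrit, treated)/(vol × ascrit, control)], with >80% taken as significant.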

Mus musculus [16] = assay: (§5) Antitumor activity in CF1 mice bearing Ehrlich ascites carcinoma measured as percent ascrit packed cell volume at 3 mg/kg; type: functional; in short: as §2
Mus musculus [17] = assay: Antitumor activity in CF1 mice bearing Ehrlich ascites carcinoma measured as percent ascrit packed cell volume at 5 mg/kg; type: functional; in short: as §2
Mus musculus [18] = assay: Antitumor activity in CF1 mice bearing Ehrlich ascites carcinoma measured as percent ascrit packed cell volume at 8 mg/kg; type: functional; in short: as §2
Mus musculus [19] = assay: Antitumor activity in CF1 mice bearing Ehrlich ascites carcinoma measured as percentage inhibition at 3 mg/kg; IA=inactive; type: functional, organism-based; set-up: dose 3 mg/kg; in short: as §4
Mus musculus [20] = assay: Antitumor activity in CF1 mice bearing Ehrlich ascites carcinoma measured as survivors on day 9 at 3 mg/kg; 6/6; type: functional
Mus musculus [21] = assay: Average days survived for treated / average days survived for control at 1 (mg/kg); 10/9.2; type: functional
Mus musculus [22] = assay: Antitumor activity in CF1 mice bearing Ehrlich ascites carcinoma measured as survivors on day 9 at 5 mg/kg; 5/5; type: functional
Mus musculus [23] = assay: Antitumor activity in CF1 mice bearing Ehrlich ascites carcinoma measured as survivors on day 9 at 8 mg/kg; 5/6; type: functional
Mus musculus [24] = assay: as §5; type: functional; remark: listed apart in the source
In short: (§6)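 CF1 male mice (22–25 g) were inoculated ip with 2 × 10⁶ Ehrlich cells on day 0 and treated ip on days 1–8 in 0.05% Tween 80 or 5% EtOH/0.05% Tween 80 vehicle. On day 9 the mice were sacrificed, and the ascrit (packed cell volume) of the ascites fluid was determined.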

Mus musculus [25] = assay: Anti tumor activity in mice bearing lymphocytic leukemia P-388 at 1 mg/kg; type: functional; in short: as §3
Mus musculus [26] = assay: Antitumor activity in CF1 mice bearing Ehrlich ascites carcinoma measured as percentage inhibition at 1 mg/kg; type: functional; in short: as §4
Mus musculus [27] = assay: Antitumor activity in CF1 mice bearing Ehrlich ascites carcinoma measured as percentage inhibition at 10 mg/kg; type: functional; in short: as §4
Mus musculus [28] = assay: Antitumor activity in CF1 mice bearing Ehrlich ascites carcinoma measured as survivors on day 9 at 1 mg/kg; 6/6; type: functional
Mus musculus [29] = assay: Antitumor activity in CF1 mice bearing Ehrlich ascites carcinoma measured as survivors on day 9 at 10 mg/kg; 5/6; type: functional
Mus musculus [30] = assay: Antitumor activity in CF1 mice bearing Ehrlich ascites carcinoma measured as survivors on day 9 at 12 mg/kg; 0/6; type: functional
Mus musculus [31] = assay: Antitumor activity in CF1 mice bearing Ehrlich ascites carcinoma measured as ascites volume at 1 mg/kg; type: functional
In short: (§7)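 Ehrlich ascites cells (2 × 10⁶) were implanted ip in male CF1 mice (22–25 g) on day 0. Dosing was ip on days 1–8 in 0.05% Tween 80 or 5% EtOH/0.05% Tween 80, with vehicle controls. Mice were killed on day 9, and ascites fluid volume per mouse was measured.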

Mus musculus [32] = assay: Average days survived for treated / average days survived for control at 1 (mg/kg); 10.8/9.2; type: functional
Mus musculus [33] = assay: Antitumor activity in CF1 mice bearing Ehrlich ascites carcinoma measured as percent ascrit packed cell volume at 1 mg/kg; type: functional; in short: as §6
Mus musculus [34] = assay: Antitumor activity in CF1 mice bearing Ehrlich ascites carcinoma measured as percent ascrit packed cell volume at 10 mg/kg; type: functional; in short: as §6
Mus musculus [35] = assay: Antitumor activity in CF1 mice bearing Ehrlich ascites carcinoma measured as ascites volume at 10 mg/kg; type: functional; in short: as §7
Mus musculus [36] = assay: Antitumor activity in CF1 mice bearing Ehrlich ascites carcinoma measured as ascites volume at 0.5 mg/kg; type: functional; in short: as §7
Mus musculus [37] = assay: Antitumor activity in CF1 mice bearing Ehrlich ascites carcinoma measured as percentage inhibition at 0.5 mg/kg; IA= inactive; type: functional, organism-based; set-up: dose 0.5 mg/kg; in short: as §4
Mus musculus [38] = assay: Average days survived for treated / average days survived for control at 0.5 (mg/kg); 10.5/9.2; type: functional
Mus musculus [39] = assay: Average days survived for treated / average days survived for control at 1 (mg/kg); 13.3/9.2; type: functional
Mus musculus [40] = assay: Average days survived for treated / average days survived for control at 2 (mg/kg); 12.6/9.2; type: functional
Mus musculus [41] = assay: Average days survived for treated / average days survived for control at 3 (mg/kg); 10.2/9.2; type: functional
Mus musculus [42] = assay: Average days survived for treated / average days survived for control at 5 (mg/kg); 11/9.2; type: functional
Mus musculus [43] = assay: Antitumor activity in CF1 mice bearing Ehrlich ascites carcinoma measured as survivors on day 9 at 5 mg/kg; 6/6; type: functional
Mus musculus [44] = assay: Antitumor activity in CF1 mice bearing Ehrlich ascites carcinoma measured as percent ascrit packed cell volume at 0.5 mg/kg; type: functional; in short: as §6
Mus musculus [45] = assay: Anti tumor activity in mice bearing lymphocytic leukemia P-388 at 0.5 mg/kg; type: functional; in short: as §3
Mus musculus [46] = assay: Anti tumor activity in mice bearing lymphocytic leukemia P-388 at 2 mg/kg; type: functional; in short: as §3
Mus musculus [47] = assay: Anti tumor activity in mice bearing lymphocytic leukemia P-388 at 3 mg/kg; type: functional; in short: as §3
Mus musculus [48] = assay: Anti tumor activity in mice bearing lymphocytic leukemia P-388 at 5 mg/kg; type: functional; in short: as §3
Mus musculus [49] = assay: Anti tumor activity in mice bearing lymphocytic leukemia P-388 at 10 mg/kg; Toxic; type: functional, organism-based; set-up: dose 10 mg/kg; in short: as §3
Mus musculus [50] = assay: Antitumor activity in CF1 mice bearing Ehrlich ascites carcinoma measured as survivors on day 9 at 0.5 mg/kg; 5/6; type: functional

Sc1ncnc2nc[nH]c12 [MERCAPTOPURINE ANHYDROUS]
inhibition in vivo at 50 mg/kg (Mus musculus [1]): 96.3%
Survivors (Mus musculus [2]): 16
ascites volume (Mus musculus [3]): 0.2 ml mouse-1
packed cell volume (Mus musculus [4]): 10.5%

O=c1[nH]cc(F)c(=O)[nH]1 [FLUOROURACIL]
Average survival (days) (Mus musculus [5]): 17.6
T/C (Mus musculus [6]): 186%

CC(=O)NC1=C(Cl)C(=O)c2c(cnn2C(C)=O)C1=O
inhibition in vivo at 5 mg/kg (Mus musculus [7]): 95.6%
inhibition in vivo at 8 mg/kg (Mus musculus [8]): 25.5%
Survivors (Mus musculus [9]): 5
ascites volume (Mus musculus [10]): 2.9 ml mouse-1
ascites volume (Mus musculus [11]): 0.3 ml mouse-1
ascites volume (Mus musculus [12]): 0.75 ml mouse-1
Survivors (Mus musculus [13]): 4
Survivors (Mus musculus [14]): 4
inhibition (Mus musculus [15]): inactive
packed cell volume (Mus musculus [16]): 45.5%
packed cell volume (Mus musculus [17]): 5.9%
packed cell volume (Mus musculus [18]): 31.7%

CC(=O)NC1=C(N2CC2)C(=O)c2c(cnn2C)C1=O
inhibition (Mus musculus [19]): inactive
inhibition in vivo at 5 mg/kg (Mus musculus [7]): 78.3%
inhibition in vivo at 8 mg/kg (Mus musculus [8]): 25.8%
Survivors (Mus musculus [20]): 6
ascites volume (Mus musculus [10]): 3.2 ml mouse-1
ascites volume (Mus musculus [11]): 0.9 ml mouse-1
ascites volume (Mus musculus [12]): 1.2 ml mouse-1
Average survival (days) (Mus musculus [21]): 10
Survivors (Mus musculus [22]): 5
Survivors (Mus musculus [23]): 5
packed cell volume (Mus musculus [24]): 41.4%
packed cell volume (Mus musculus [17]): 37.4%
packed cell volume (Mus musculus [18]): 38.6%
T/C (Mus musculus [25]): 109%

Cn1cc2c(n1)C(=O)C(Cl)=C(N1CC1)C2=O
inhibition in vivo at 5 mg/kg (Mus musculus [7]): 83.7%
inhibition in vivo at 1 mg/kg (Mus musculus [26]): 72.9%
inhibition in vivo at 10 mg/kg (Mus musculus [27]): 96.3%
Survivors (Mus musculus [28]): 6
Survivors (Mus musculus [29]): 5
Survivors (Mus musculus [30]): 0
ascites volume (Mus musculus [31]): 0.8 ml mouse-1
ascites volume (Mus musculus [11]): 0.7 ml mouse-1
Average survival (days) (Mus musculus [32]): 10.8
Survivors (Mus musculus [22]): 5
packed cell volume (Mus musculus [33]): 12.7%
packed cell volume (Mus musculus [34]): 8.4%
packed cell volume (Mus musculus [17]): 36.2%
T/C (Mus musculus [25]): 117%
ascites volume (Mus musculus [35]): 0.44 ml mouse-1

O=C1C(N2CC2)=C(Cl)C(=O)c2n[nH]cc21
inhibition in vivo at 5 mg/kg (Mus musculus [7]): 92.5%
ascites volume (Mus musculus [36]): 0.38 ml mouse-1
inhibition (Mus musculus [37]): inactive
inhibition in vivo at 1 mg/kg (Mus musculus [26]): 95%
Survivors (Mus musculus [28]): 6
ascites volume (Mus musculus [31]): 0.32 ml mouse-1
ascites volume (Mus musculus [11]): 0.15 ml mouse-1
Average survival (days) (Mus musculus [38]): 10.5
Average survival (days) (Mus musculus [39]): 13.3
Average survival (days) (Mus musculus [40]): 12.6
Average survival (days) (Mus musculus [41]): 10.2
Average survival (days) (Mus musculus [42]): 11
Survivors (Mus musculus [43]): 6
packed cell volume (Mus musculus [33]): 5.8%
packed cell volume (Mus musculus [17]): 49.4%
packed cell volume (Mus musculus [44]): 44%
T/C (Mus musculus [45]): 114%
T/C (Mus musculus [25]): 145%
T/C (Mus musculus [46]): 137%
T/C (Mus musculus [47]): 111%
T/C (Mus musculus [48]): 120%
T/C (Mus musculus [49]): Toxic
Survivors (Mus musculus [50]): 5
